A short description of experiment [1]: reduced viability of SK-BR-3 breast cancer cells – cell-based, 24 h, human, pilot screen (AID 572;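 active = viability at or below 10% of carrier control in both of two separate runs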;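 note: compound exposure lasted between 18 and 24 h rather than exactly 24 h; 100% = carrier-treated control wells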). Particulars: SK-BR-3 viability, CellTiter-Glo luminescence, at 10 µM, stronger effect = lower value.
Experiment [2] is described as follows: HUVEC growth inhibition – cell-based, human, primary screen (AID 575;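 active = viability at or below 30% in both replicate assays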;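 note: 100% = median of untreated cell wells with 0.1% DMSO on each plate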). Particulars: HUVEC proliferation, CellTiter-Glo luminescence, 72 h; at 10 µM; stronger effect = lower value. Put shortly:
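Test system: primary human umbilical vein endothelial cells; medium: endothelial basal medium with 2% FBS plus growth supplements; dosing: 10 µM compound only; times: 72 h treatment at 37 °C; signal: CTG luminescence; read-out: % viability relative to median vehicle-well signal on each plate; control set: vehicle and MePR control wells; plate: 384-well, collagen-coated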
(ATP-based viability assays read luminescence as a measure of living cells.)

A short description of experiment [3]: H69AR cell proliferation blockers – human, duplicate replicates, primary screen (AID 580).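 Note: 100% = mean luminescence of untreated wells and 0% = no signal.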 The note with it: H69AR lung tumor cells viability, ATP luminescence, 72 h; at 10 µM; stronger effect = lower value.
The nature of experiment [4]: MRP1 drug-resistance reversers in H69AR cells – cell-based, doxorubicin co-treatment, pilot screen (AID 601;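 active = viability loss from added drug above about 55%, and viability with drug at most 40%, in both replicates, limit read from the data, passing the limit was not always enough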). The note with it: CellTiter-Glo, 72 h, at 10 µM; for differential viability (reversal): stronger effect = higher value.
Experiment [5] in a line: yeast transport mutant growth inhibition pilot in 384-well plates, post-Golgi transport modulator project (AID 636; in the data active = inhibition above about 31%). The note with it: absorbance 615 nm, about 18 h, stronger effect = higher value.
The nature of experiment [6]: growth suppression of yeast trafficking mutant, preliminary HTS, modulators of trafficking downstream of Golgi apparatus project, 1536-format plate, OD 615 nm (AID 637; in the data active = inhibition above about 30%). The note with it: yeast transport mutant growth, absorbance 615 nm, 18 h; stronger effect = higher value.
The mark [7] stands for this setting: H69AR cells + 2 uM doxorubicin, measured here: viability with 2 uM doxorubicin, stronger effect = lower value.
Setting [8] is: H69AR cells, compound alone cytotoxicity.

Values joined by “and” are separate entries in the source; they are usually repeats but may differ in a detail not shown here. Identical values can stand only once. Active and inactive are the calls of the source.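 Rule for the calls, unless noted: active = viability at or under a set limit in both replicates, limit being median viability minus 3 SD (cut at about 48% in these data, passing the limit was not always enough); inconclusive = at or under the limit in just one replicate; inactive = at or above the limit in both replicates.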

With `Cc1noc(C)c1C(=O)N1CCN(C(=O)c2sc3cc(Cl)ccc3c2Cl)CC1`, the viability in experiment [1] was 103% (inactive); in experiment [2], 106% (inactive); in experiment [3] it was 89% (inactive); in experiment [4] (setting [7]), 80.5%; in experiment [4] (setting [8]), 89%. The differential viability (reversal) in experiment [4] (H69AR cells + 2 uM doxorubicin) is 8.48% (inactive). Moreover, the inhibition in experiment [5] is -5.14% (inactive); in experiment [6], -1.64% (inactive).

`CCOC(=O)C1(c2ccccc2)NC(c2ccc(N(C)C)cc2)C2C(=O)N(C)C(=O)C21` (stereo unspecified): the viability in experiment [1] is 82% (inactive); in experiment [2], 104% (inactive); in experiment [3], 94.4% (inactive); in experiment [4] (setting [7]) it was 65.2%; in experiment [4] (setting [8]), 94.4%. The differential viability (reversal) in experiment [4] (H69AR cells + 2 uM doxorubicin) is 29.2% (inactive). The inhibition was -8.11% (inactive) in experiment [5] and -6.73% (inactive) in experiment [6].

For the compound `CC(C)CCNC(=O)C(C)N(Cc1ccc(F)cc1)C(=O)c1ccc(CN2CCCCC2)o1` (stereo unspecified), the viability in experiment [1] is 72% (inactive); in experiment [2] it was 108% (inactive); in experiment [3], 95.4% (inactive); in experiment [4] (setting [7]) it was 95.5%; in experiment [4] (setting [8]) it was 95.4%. The differential viability (reversal) in experiment [4] (H69AR cells + 2 uM doxorubicin) was -0.095% (inactive). Moreover, the inhibition in experiment [5] was -5.95% (inactive); in experiment [6], -2.91% (inactive).

Take `CCOc1ccc2c(c1)c1nnc(SCC(=O)N3CCC(C)CC3)nc1n2C`: the viability in experiment [1] is 84% (inactive); in experiment [2], 70.9% (inactive); in experiment [3] it was 95.8% (inactive); in experiment [4] (setting [7]), 87.3%; in experiment [4] (setting [8]), 95.8%. In addition, the differential viability (reversal) in experiment [4] (H69AR cells + 2 uM doxorubicin) is 8.51% (inactive). Also, the inhibition was -3.78% (inactive) in experiment [5] and -1.45% (inactive) in experiment [6].

For the compound `Cc1ccc(C)c(N(CC(=O)NC2CCCC2)C(=O)CCCC(=O)Nc2ccccn2)c1`, the viability in experiment [1] is 99% (inactive); in experiment [2], 81.6% (inactive); in experiment [3] it was 102% (inactive); in experiment [4] (setting [7]) it was 87.8%; in experiment [4] (setting [8]) it was 102%. In addition, in experiment [4] (H69AR cells + 2 uM doxorubicin), the differential viability (reversal) was 13.7% (inactive). Moreover, the figures for the inhibition in experiment [5] and in experiment [6] were -1.82% (inactive) and -2.95% (inactive), respectively.

As for `Cn1c(NC(=O)c2cccc(Cn3cc(Cl)cn3)c2)nc2ccccc21`, the viability was 83% (inactive) in experiment [1]; 72.4% (inactive) in experiment [2]; 68.9% (inactive) in experiment [3]; 68% in experiment [4] (setting [7]); 68.9% in experiment [4] (setting [8]). Besides, the differential viability (reversal) in experiment [4] (H69AR cells + 2 uM doxorubicin) is 0.885% (inactive). Further, the inhibition in experiment [5] is -4.93% (inactive); in experiment [6], -2.79% (inactive).

For the compound `COc1ccc(Cn2nnnc2CN2CCOCC2)cc1`, the viability is 100% (inactive) in experiment [1]; 97.4% (inactive) in experiment [2]; 96.7% (inactive) in experiment [3]; 102% in experiment [4] (setting [7]); 96.7% in experiment [4] (setting [8]). Moreover, the differential viability (reversal) in experiment [4] (H69AR cells + 2 uM doxorubicin) is -5.83% (inactive). Besides, the inhibition in experiment [5] was -6.85% (inactive); in experiment [6], -0.81% (inactive).

On to `Cc1ccc2nc(-c3ccc4c(c3)OCCO4)cc(C(=O)O)c2c1`, for which the viability in experiment [1] is 89% (inactive); in experiment [2], 104% (inactive); in experiment [3] it was 101% (inactive); in experiment [4] (setting [7]), 95%; in experiment [4] (setting [8]), 101%. The differential viability (reversal) in experiment [4] (H69AR cells + 2 uM doxorubicin) was 5.86% (inactive). The inhibition in experiment [5] was -4.73% (inactive); in experiment [6], -6% (inactive).

Consider `Cc1ccc(C2=Nc3ccccc3NC(C)(c3ccc(C)o3)C2)o1` (stereo unspecified), for which the viability in experiment [1] was 95% (inactive); in experiment [2], 79% (inactive); in experiment [3], 64% (inactive); in experiment [4] (setting [7]) it was 74.7%; in experiment [4] (setting [8]), 64%. Also, in experiment [4] (H69AR cells + 2 uM doxorubicin), the differential viability (reversal) is -10.7% (inactive). For the same compound, the inhibition in experiment [5] was 3.97% (inactive); in experiment [6] it was 27.1% (inactive).

As for `COc1ccc(NC(=O)CCc2ccccc2)cc1NC(=O)c1ccco1`, the viability is 64% (inactive) in experiment [1]; 58.4% (inactive) in experiment [2]; 56.6% (inactive) in experiment [3]; 77.2% in experiment [4] (setting [7]); 56.6% in experiment [4] (setting [8]). Moreover, in experiment [4] (H69AR cells + 2 uM doxorubicin), the differential viability (reversal) is -20.6% (inactive). For the same compound, the inhibition was -7.12% (inactive) in experiment [5] and 9.68% (inactive) in experiment [6].

With `Cc1ccc(N(CC2=NCCN2)c2cccc(O)c2)cc1`, the viability in experiment [1] is 85% (inactive) and 113% (inactive); in experiment [2] it was 84.3% (inactive) and 64.3% (inactive); in experiment [3] it was 98.5% (inactive) and 92.6% (inactive); in experiment [4] (setting [7]), 100% and 80.7%; in experiment [4] (setting [8]), 98.5% and 92.6%. In experiment [4] (H69AR cells + 2 uM doxorubicin), the differential viability (reversal) is -1.66% (inactive) and 11.9% (inactive). Also, the inhibition in experiment [5] was -1.43% (inactive) and 1.17% (inactive); in experiment [6] it was -3.17% (inactive) and 0.5% (inactive).

Regarding `NC(=O)C1CCN(c2nc(-c3ccccc3)nc3ccccc23)CC1`, the viability in experiment [1] was 114% (inactive); in experiment [2] it was 77.2% (inactive); in experiment [3] it was 66.3% (inactive); in experiment [4] (setting [7]) it was 69.2%; in experiment [4] (setting [8]) it was 66.3%. The differential viability (reversal) in experiment [4] (H69AR cells + 2 uM doxorubicin) was -2.88% (inactive). Further, the figures for the inhibition in experiment [5] and in experiment [6] were -3.15% (inactive) and -4.03% (inactive), respectively.

The viability is a read-out of living cells in per cent, often relative to untreated cells. In general, inhibition refers to the relative decrease from the control value, in per cent.

(Values after PubChem BioAssay.)
